ChEMBL document CHEMBL1157079, “Labdane diterpenes from the aerial parts of Curcuma comosa enhance fetal hemoglobin production in an erythroid cell line” (J Nat Prod, 2010)
Activity calls are given as the source filed them. The calls are words filed in the database; no cut-off is given here.

Key:
K562 [1] = experiment: Induction of fetal heamoglobin level in human K562 cells assessed as increase in enhanced GFP expression under the control of gamma-globin promoter after 5 days by flow cytometry; format: functional, cell-based
Outline: (§1)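 Stable reporter line K562::∆Gγ-Aγ EGFP, carrying the EGFP gene under a γ-globin promoter within the intact human β-globin locus. Compounds tested at 5-100 µM. Read-out is EGFP expression as fold change relative to untreated, with % cell viability measured alongside. Hemin 50 µM and cisplatin 10 µM serve as reference inducers, with a DMSO vehicle control. Values are mean ± SD of three independent experiments.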

K562 [2] = experiment: Induction of fetal heamoglobin level in human K562 cells assessed as increase in enhanced-GFP expression under the control of gamma-globin promoter at 20 uM after 5 days by flow cytometry; format: functional; outline: as §1
[3] = Cytotoxicity against human K562 cells assessed as cell viability at 20 uM; format: cell-based; details: read-out: Activity; outline: as §1
K562 [4] = experiment: Induction of fetal heamoglobin level in human K562 cells assessed as increase in enhanced GFP expression under the control of gamma-globin promoter at 5 uM after 5 days by flow cytometry; format: functional; outline: as §1
[5] = Cytotoxicity against human K562 cells assessed as cell viability at 5 uM; format: cell-based; details: read-out: Activity; outline: as §1
K562 [6] = experiment: Induction of fetal heamoglobin level in human K562 cells assessed as increase in enhanced-GFP expression under the control of gamma-globin promoter at 5 to 100 uM after 5 days by flow cytometry; format: functional, cell-based; outline: as §1
K562 [7] = experiment: Induction of fetal heamoglobin level in human K562 cells assessed as increase in enhanced-GFP expression under the control of gamma-globin promoter at 30 uM after 5 days by flow cytometry; format: functional; outline: as §1
[8] = Cytotoxicity against human K562 cells assessed as cell viability at 30 uM; format: cell-based; details: read-out: Activity; outline: as §1

Structure (SMILES) | Activity (K562 [1]) | fold change (FC) (K562 [2]) | viability at 20 µM [3] | fold change (FC) (K562 [4]) | viability at 5 µM [5] | Activity (K562 [6]) | fold change (FC) (K562 [7]) | viability at 30 µM [8]
C=C1CC[C@H]2C(C)(C)CCC[C@]2(C)[C@H]1C/C=C1/C(=O)OC[C@@H]1O [ISOCORONARIN D] | Dose-dependent effect | 1.6 | 80.7% | – | – | – | – | –
C=C1CC[C@H]2C(C)(C)CCC[C@]2(C)[C@H]1/C=C/C1=C(O)COC1=O [ZERUMIN] | – | – | – | 1 | 87.5% | inactive | – | –
C=C1CC[C@H]2C(C)(C)CCC[C@]2(C)[C@H]1/C=C/c1ccoc1 [CORONARIN E] | – | – | – | 0.7 | 87.2% | inactive | – | –
C=C1CC[C@H]2C(C)(C)CCC[C@]2(C)[C@H]1/C=C/C1=CCOC1=O [VILLOSIN] | – | – | – | 1 | 88.9% | inactive | – | –
C=C1CC[C@H]2C(C)(C)C(=O)CC[C@]2(C)[C@H]1/C=C/C1=CCOC1=O [CURCUCOMOSIN A] | – | – | – | 1 | 85.8% | inactive | – | –
C=C1CC[C@H]2C(C)(C)CCC[C@]2(C)[C@H]1C[C@@H](O)C1=CCOC1=O [CURCUCOMOSIN C] | – | – | – | – | – | – | 1.2 | 75.8%
C=C1CC[C@H]2C(C)(C)[C@@H](O)CC[C@]2(C)[C@H]1/C=C/C1=CCOC1=O [CURCUCOMOSIN B] | – | – | – | 1 | 87.7% | inactive | – | –
